rCAG binder: binds r(CAG) RNA repeats. AID 651821. inhibition, % at 3 µM. r(CAG) RNA repeat, TO-PRO-1 dye displacement fluorescence. hit rate 1.3% among 370,000;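 active = inhibition above the plate cutoff, the mean of all test compounds on that plate plus 3 SD, cut at about 35% in these data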;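 also: 0% = DMSO alone and 100% = 100 µM mitoxantrone as full dye displacement; higher means more dye released from RNA so lower well fluorescence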
SIAE inh: human SIAE inhibition, primary screen; Q9HAT2; SIAE FP-Rh probe binding, fluorescence polarization; inhibition, % at 9.66 µM; hit rate 0.69% among 370,000; AID 1053197;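 active = inhibition above a cutoff: mean of compounds within the control limits plus 3 SD of those, cut at about 17% in these data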;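 also: 0% = plate median of compound wells and 100% = probe without SIAE protein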
Target sequence (Q9HAT2 whole entry, looked up): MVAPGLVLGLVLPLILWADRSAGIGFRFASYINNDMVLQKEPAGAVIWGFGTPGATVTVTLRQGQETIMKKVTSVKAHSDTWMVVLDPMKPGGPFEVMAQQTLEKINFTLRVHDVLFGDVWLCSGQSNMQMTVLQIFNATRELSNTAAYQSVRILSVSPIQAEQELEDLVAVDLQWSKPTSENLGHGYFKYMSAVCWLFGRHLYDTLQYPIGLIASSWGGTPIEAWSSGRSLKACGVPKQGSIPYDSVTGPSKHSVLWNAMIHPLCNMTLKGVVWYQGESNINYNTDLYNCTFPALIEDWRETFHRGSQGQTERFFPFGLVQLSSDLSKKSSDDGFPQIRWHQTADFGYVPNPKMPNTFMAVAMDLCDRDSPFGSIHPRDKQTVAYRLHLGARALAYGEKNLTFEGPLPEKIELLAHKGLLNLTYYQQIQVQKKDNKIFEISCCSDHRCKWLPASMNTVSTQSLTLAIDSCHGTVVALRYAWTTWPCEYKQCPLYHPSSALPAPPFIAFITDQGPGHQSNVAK
HTRA1 inh: blocks human HTRA1 serine peptidase | inhibition, % at 5.96 µM | AID 504803 | recombinant HTRA1, FP-rhodamine activity-based probe, fluorescence polarization | hit rate 0.5% among 340,000; in the data active = inhibition above about 36%;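 also: 0% = enzyme with DMSO and 100% = wells lacking enzyme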
TCR CD3 inh: blocks the human TCR-CD3 interaction. hit rate 0.37% among 360,000. TAMRA-labeled TCR probe fluorescence, biochemical. AID 651800. inhibition, % at 9.4 µM; in the data active = inhibition above about 19%;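 also: recombinant mutant TCR 2C K166C tagged with TAMRA read by polarization; 0% = receptor in buffer alone and 100% = receptor with positive control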
mABHD4 FP: ABHD4 (mouse) inhibition, primary FP screen | purified mABHD4, FP-Rh probe fluorescence polarization | inhibition, % at 8.92 µM | hit rate 0.54% among 370,000;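 active = inhibition exceeding the mean over every tested compound plus 3 SD, cut at about 30% in these data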;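 also: 0% = plate median of compound wells and 100% = S159A mutant with DMSO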
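Assay system: wild-type mouse ABHD4 protein; compound: single nominal dose of 8.92 µM, 0.89% DMSO final; schedule: 45 min + 60 min at 25 °C; measured by: FP readout, ex 525 nm / em 598 nm; evaluation: % inhibition of FP-Rh probe binding versus controls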
PRMT1 inh: blocks human protein arginine methyltransferase 1; recombinant PRMT1, activity-based probe fluorescence polarization; hit rate 1.3% among 370,000; inhibition, % at 2.79 µM; Q99873; AID 652257;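 active = inhibition above about 21% made by adding two undisclosed values, limit read from the data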
SIAE inh conf: confirmation of human SIAE inhibitors | shares compounds with SIAE inh | SIAE FP-Rh activity-based probe, fluorescence polarization | inhibition, % at 9.66 µM | hit rate 13% among 2,300;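 active = mean inhibition of the replicates above the hit cutoff set in the primary screen, cut at about 17% in these data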;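 also: 0% = SIAE with DMSO and probe and 100% = probe without SIAE; inhibitors lower polarization as more probe stays unbound to SIAE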
Starred values were filed as active, the others as inactive. This is a sample that favours compounds with a hit; in the whole collection about 3.5% have one here.

What do the screens show for `Cc1cc(C)cc(OC(C)CCN2CCC(C(O)(c3ccccc3)c3ccccc3)CC2)c1` (stereo not drawn)?
rCAG binder: -1; SIAE inh: -6; mABHD4 FP: 17; PRMT1 inh: 3

Results for Cc1ccn2c(NC3CCCC3)c(-c3ccncc3)nc2c1 ?
rCAG binder: -10; SIAE inh: 18*; HTRA1 inh: 3; TCR CD3 inh: 2; mABHD4 FP: -4; PRMT1 inh: -3; SIAE inh conf: -1

What do the screens show for `CCCCCc1ccc(NC(=O)OCCCN2CCC3(CCC(c4ccccc4)CC3)C2=O)cc1` (stereo not drawn)?
rCAG binder: 7; SIAE inh: 1; mABHD4 FP: -7; PRMT1 inh: 1

What do the screens show for `COc1ccc(-n2c(Cc3cccn3C)nnc2SCC(=O)Nc2nccs2)cc1`?
rCAG binder: 8; SIAE inh: 17*; HTRA1 inh: 7; TCR CD3 inh: 0; mABHD4 FP: 0; PRMT1 inh: 7; SIAE inh conf: 3

How did O=C(CSc1nnc(COc2ccc(Cl)cc2)n1Cc1ccco1)Nc1ccc2c(c1)OCO2 do in these assays?
rCAG binder: 4; SIAE inh: 7; mABHD4 FP: 2; PRMT1 inh: -3

What do the screens show for `COC(=O)[C@H](C(C)C)N(CCCc1cn(Cc2ccc(C)cc2)nn1)S(=O)(=O)c1ccc(F)cc1Br`?
rCAG binder: 3; SIAE inh: -1; mABHD4 FP: -2; PRMT1 inh: 1

How did COc1cc(NC(=O)C2CCCN(S(=O)(=O)c3ccc(Cl)s3)C2)cc(OC)c1 (stereo not drawn) do in these assays?
rCAG binder: 8; SIAE inh: -10; mABHD4 FP: -20; PRMT1 inh: 1

Results for COC(=O)c1ccc(C)c(NC(=O)C(CCSC)NC(=O)c2cc(OC)c(OC)c(OC)c2)c1 (stereo not drawn) ?
rCAG binder: -3; SIAE inh: 17*; HTRA1 inh: 0; TCR CD3 inh: 4; mABHD4 FP: -1; PRMT1 inh: -1; SIAE inh conf: -4

How did CCCCCCCCN1C(=O)[C@@H](CC(=O)NCCCOC)C[C@@]2(C(=O)OC)C1=C[C@H](COCc1ccccc1)O[C@@H]2C do in these assays?
rCAG binder: 5; SIAE inh: -2; mABHD4 FP: -4; PRMT1 inh: -1

Results for COc1ccc(/C=N/Nc2nc3ccccc3[nH]2)c(OC)c1OC ?
rCAG binder: -3; SIAE inh: 21*; HTRA1 inh: 10; TCR CD3 inh: 0; mABHD4 FP: 8; PRMT1 inh: -2; SIAE inh conf: 4

What do the screens show for `COC(=O)C[C@@H]1CC[C@H]2[C@@H](COc3ccc(NC(=O)Nc4cccc(F)c4)cc3C(=O)N2C)O1`?
rCAG binder: 6; SIAE inh: -1; mABHD4 FP: 4; PRMT1 inh: 2

Results for CC(C)CCn1c(COc2ccccc2)n[nH]c1=S ?
rCAG binder: -3; SIAE inh: 20*; HTRA1 inh: 4; TCR CD3 inh: 3; mABHD4 FP: -7; PRMT1 inh: 6; SIAE inh conf: 3

How did COc1ccccc1NC(=S)NCc1ccc(Cl)cc1 do in these assays?
rCAG binder: -1; SIAE inh: 18*; HTRA1 inh: -2; TCR CD3 inh: 3; mABHD4 FP: 7; PRMT1 inh: 0; SIAE inh conf: -1

What do the screens show for `C[C@H](O)[C@@H]1CN2CCc3ccc(-c4ccc5c(c4)OCO5)cc3[C@@H]2C[C@@H]1N(C)C(=O)Nc1ccccc1`?
rCAG binder: 3; SIAE inh: -7; mABHD4 FP: -10; PRMT1 inh: -2

Results for c1csc(C2=Nn3c(nnc3-c3ccncc3)SC2)c1 ?
rCAG binder: 4; SIAE inh: 19*; HTRA1 inh: 3; TCR CD3 inh: -10; mABHD4 FP: 2; PRMT1 inh: -5; SIAE inh conf: -1

What do the screens show for `COc1ccc(C2OCCNC3C2C(=O)N(Cc2ccc(OC)cc2OC)C3Cc2ccccc2)cc1` (stereo not drawn)?
SIAE inh: 4; mABHD4 FP: 4; PRMT1 inh: 5

Screens from PubChem BioAssay.
